Experiment [1] deals with Beta-1 adrenergic receptor (Homo sapiens, UniProt P08588). Kind of experiment: Antagonist activity at human beta1 adrenergic receptor expressed in HEK293 cells co-expressing Galpha16 assessed as inhibition of isoproterenol-induced intercellular calcium mobilization pre-incubated for 10 mins before isoproterenol addition by Fluo-4AM dye-based fluorescence assay. To be noted: read-out: EC50 (the source's name). Type of experiment: functional, cell-based. A digest of the protocol: (§1)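 HEK293 cells stably co-expressing Gα16 and human β1, β2 or β3 receptor, seeded 24 h. Loaded with 2.00 µmol/L Fluo-4 AM in HBSS (BSA, glucose, 250 µmol/L sulfinpyrazone, pH 7.4) for 45 min at 37 °C. Compounds added for 10 min at room temperature, then isoproterenol dispensed. Calcium fluorescence read at ex 485/em 525 nm. IC50 taken from dose-response curves.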
Chain of Beta-1 adrenergic receptor (P08588 whole entry): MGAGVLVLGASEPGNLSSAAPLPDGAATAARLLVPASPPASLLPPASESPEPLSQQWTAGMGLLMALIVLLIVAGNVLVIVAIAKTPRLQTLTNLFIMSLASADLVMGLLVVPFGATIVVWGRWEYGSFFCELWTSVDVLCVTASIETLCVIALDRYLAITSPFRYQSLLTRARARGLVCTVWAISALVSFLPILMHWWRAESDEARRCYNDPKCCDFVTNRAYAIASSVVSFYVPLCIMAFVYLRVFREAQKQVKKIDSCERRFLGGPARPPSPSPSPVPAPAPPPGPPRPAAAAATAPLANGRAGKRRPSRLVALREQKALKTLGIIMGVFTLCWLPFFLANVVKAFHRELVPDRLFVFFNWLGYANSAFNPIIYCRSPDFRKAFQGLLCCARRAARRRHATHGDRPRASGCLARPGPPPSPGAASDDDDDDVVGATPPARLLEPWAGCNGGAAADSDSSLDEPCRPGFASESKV

For experiment [2], the target named is Beta-2 adrenergic receptor (Homo sapiens, UniProt P07550). As to the kind of experiment: Antagonist activity at human beta2 adrenergic receptor expressed in HEK293 cells co-expressing Galpha16 assessed as inhibition of isoproterenol-induced intercellular calcium mobilization pre-incubated for 10 mins before isoproterenol addition by Fluo-4AM dye-based fluorescence assay. The format is functional, cell-based. To be noted: read-out: EC50 (the source's name). Put shortly: as §1
Chain of Beta-2 adrenergic receptor (P07550 whole entry): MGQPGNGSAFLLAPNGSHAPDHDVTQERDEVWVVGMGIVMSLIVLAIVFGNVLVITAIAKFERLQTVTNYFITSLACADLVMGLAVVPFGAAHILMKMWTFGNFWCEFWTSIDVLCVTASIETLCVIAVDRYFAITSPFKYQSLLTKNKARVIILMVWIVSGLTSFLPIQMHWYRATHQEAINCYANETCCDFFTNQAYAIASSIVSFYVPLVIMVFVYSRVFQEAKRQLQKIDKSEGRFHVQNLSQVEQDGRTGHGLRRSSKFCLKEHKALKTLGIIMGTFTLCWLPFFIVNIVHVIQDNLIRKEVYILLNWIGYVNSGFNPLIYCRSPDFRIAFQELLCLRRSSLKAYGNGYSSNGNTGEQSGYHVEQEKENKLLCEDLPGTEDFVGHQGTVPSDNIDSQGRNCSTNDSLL

Experiment [3] concerns the target T1, Beta-3 adrenergic receptor (Homo sapiens, UniProt P13945). As to the kind of experiment: Antagonist activity at human beta3 adrenergic receptor expressed in HEK293 cells co-expressing Galpha16 assessed as inhibition of isoproterenol-induced intercellular calcium mobilization pre-incubated for 10 mins before isoproterenol addition by Fluo-4AM dye-based fluorescence assay. As to conditions: read-out: EC50 (the source's name). The format is functional, cell-based. A digest of the protocol: as §1
Target sequence in this assay (P13945 whole entry): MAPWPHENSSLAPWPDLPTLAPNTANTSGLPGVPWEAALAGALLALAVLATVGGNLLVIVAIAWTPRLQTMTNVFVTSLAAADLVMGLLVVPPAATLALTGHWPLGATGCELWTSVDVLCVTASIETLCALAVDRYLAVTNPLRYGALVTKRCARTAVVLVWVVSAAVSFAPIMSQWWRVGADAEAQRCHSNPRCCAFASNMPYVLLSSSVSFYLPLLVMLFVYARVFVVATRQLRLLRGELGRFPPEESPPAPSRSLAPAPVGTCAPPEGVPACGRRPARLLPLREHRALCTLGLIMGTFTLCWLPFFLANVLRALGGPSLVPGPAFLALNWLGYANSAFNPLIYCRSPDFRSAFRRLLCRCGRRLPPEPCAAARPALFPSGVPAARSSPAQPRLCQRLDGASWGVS

Experiment [4] deals with Beta-3 adrenergic receptor (Mus musculus) (UniProt P25962). Kind of experiment: Antagonist activity at beta3 adrenergic receptor in mouse 3T3L1 cells assessed as inhibition of isoproterenol-induced lipolysis by measuring glycerol accumulation after 2 hrs. Type of experiment: functional, cell-based. Put shortly: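 3T3-L1 preadipocytes were grown on gelatin to confluence, then differentiated with 10 µg/ml insulin, 1 µM dexamethasone and 0.5 mM IBMX for 48 hr, followed by insulin alone for 48 hr. Mature adipocytes were washed and given phenol red-free DMEM with 2% fatty acid-free BSA and 1 µM isoproterenol ± antagonist for 2 hr. Glycerol in cleared medium was read by kit at 550 nm. Mean ± SE, three independent experiments.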
Chain of Beta-3 adrenergic receptor (Mus musculus) (P25962 whole entry): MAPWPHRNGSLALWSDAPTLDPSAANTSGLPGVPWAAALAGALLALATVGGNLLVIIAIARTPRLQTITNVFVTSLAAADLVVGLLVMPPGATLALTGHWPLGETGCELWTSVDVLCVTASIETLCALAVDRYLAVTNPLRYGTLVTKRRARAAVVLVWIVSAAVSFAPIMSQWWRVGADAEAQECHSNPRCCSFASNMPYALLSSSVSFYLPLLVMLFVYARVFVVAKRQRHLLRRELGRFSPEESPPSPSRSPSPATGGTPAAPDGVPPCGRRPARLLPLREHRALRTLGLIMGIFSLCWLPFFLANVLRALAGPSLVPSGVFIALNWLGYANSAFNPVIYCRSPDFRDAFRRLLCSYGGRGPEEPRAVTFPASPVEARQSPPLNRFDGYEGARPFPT

Experiment [5] is filed under the species Homo sapiens. Kind of experiment: Selectivity ratio of EC50 for displacement of [125I]iodocyanopindolol for human beta1 adrenergic receptor expressed in CHO dhfr cell membranes to EC50 for displacement of [125I]iodocyanopindolol from human beta3 adrenergic receptor expressed in CHO dhfr cell membranes. (Loss of bound radioactivity is the signal in a displacement assay; it reports binding, not function.)

For experiment [6], the species on record is Homo sapiens. As to the kind of experiment: Selectivity ratio of EC50 for displacement of [125I]iodocyanopindolol for human beta2 adrenergic receptor expressed in CHO dhfr cell membranes to EC50 for displacement of [125I]iodocyanopindolol from human beta3 adrenergic receptor expressed in CHO dhfr cell membranes.
For experiment [7], the system named is Mus musculus. As to the kind of experiment: Antitumor activity against mouse C26 cells xenografted in BALB/c mouse assessed as decrease in tumor volume at 2.5 mg/kg, ip dosed daily for 13 days. The format is functional, organism-based.
For experiment [8], the species on record is Homo sapiens. As to the kind of experiment: Selectivity index, ratio of EC50 for human beta1 adrenergic receptor to EC50 for human beta3 adrenergic receptor.
The species entered for experiment [9] is Homo sapiens. Kind of experiment: Selectivity index, ratio of EC50 for human beta2 adrenergic receptor to EC50 for human beta3 adrenergic receptor.
Experiment [10] has as its system Mus musculus. As to the kind of experiment: Antilipolytic activity against mouse C26 cells xenografted in BALB/c mouse assessed as reduction in lipolysis of body fat by measuring glycerol content in serum at 2.5 mg/kg, ip dosed daily for 13 days. The format is functional, organism-based.
Experiment [11] has as its target T1, Beta-3 adrenergic receptor. As to the kind of experiment: Potency index, ratio of EC50 for L-748,337 to EC50 for test compound for antagonist activity at human beta3 adrenergic receptor expressed in HEK293 cells co-expressing Galpha16 assessed as inhibition of isoproterenol-induced intercellular calcium mobilization pre-incubated for 10 mins before isoproterenol addition by Fluo-4AM dye-based fluorescence assay. The format is functional, cell-based. A general note: A change in cytosolic calcium serves as a functional read-out for many receptors and channels.
Target sequence in this assay (P13945 whole entry, looked up): as the sequence (P13945 whole entry) above

The test system of experiment [12] is Mus musculus. As to the kind of experiment: Inhibition of tumor-induced body weight loss in BALB/c mouse xenografted with mouse C26 cells assessed as reduction in body weight at 2.5 mg/kg, ip dosed daily for 13 days (reference value: 8.3%). The format is functional. Also noted: scale not given: the % may be the effect or the level left.

Each structure is given as a SMILES string. Activity calls are given as the source filed them. No cut-off for these calls is given here.

On to `O=C(Cc1ccccc1)Nc1ccc(CCNC[C@H](O)COc2cccc3[nH]ccc23)cc1`, for which the IC50 in experiment [1] was found to be 7.64 nM; in experiment [2] it was 83.1 nM; in experiment [3] it was 1.09 nM.
On to `CCc1ccccc1OC[C@@H](O)CNCCc1ccc(NC(=O)Nc2ccccc2)cc1`, for which the IC50 came out at 426 nM in experiment [1], 1420 nM in [2] and 55.5 nM in [3].
The matching figures for `O=C(Nc1ccc(CCNC[C@H](O)COc2cccc3[nH]ccc23)cc1)c1ccccc1`: 36 nM, 118 nM and 1.42 nM.
As for `COC(=O)Nc1ccc(NC(=O)Nc2ccc(CCNC[C@H](O)COc3cccc4[nH]ccc34)cc2)cc1`, the inhibition result in [4] was “Active”. In addition, the IC50 in experiment [3] turned out to be 1.42 nM.
As to `O=C(Nc1ccc(CCNC[C@H](O)COc2cccc3[nH]ccc23)cc1)Nc1ccccc1F`, the IC50 in [3] was determined as 3.58 nM.
As for `CCc1ccccc1OC[C@@H](O)CNCCc1ccc(NC(=O)Cc2ccccc2)cc1`, the IC50 came to 36.8 nM in [1], 281 nM in experiment [2] and 8.68 nM in experiment [3].
`CCCCCC(=O)Nc1ccccc1NC(=O)Nc1ccc(CCNC[C@H](O)COc2cccc3[nH]ccc23)cc1`: the IC50 in experiment [3] amounted to 2.08 nM.
Still for that read-out and setting: the value for `CCCCCC(=O)Nc1cccc(NC(=O)Nc2ccc(CCNC[C@H](O)COc3cccc4[nH]ccc34)cc2)c1` was 1.78 nM.
`CC(C)NC(=O)Nc1ccc(CCNC[C@H](O)COc2cccc3[nH]ccc23)cc1`: in [4], the inhibition entry is “Active”. Moreover, in experiment [3], the IC50 is 1.03 nM.
Consider `CC(=O)NCc1cccc(OC[C@@H](O)CNCCc2ccc(NC(=O)Nc3ccccc3)cc2)c1`, for which the IC50 worked out at 12700 nM in [1], 9840 nM in [2] and 4.7 nM in [3].
For the molecule `O=C(NCCc1ccccc1)Nc1ccc(CCNC[C@H](O)COc2cccc3[nH]ccc23)cc1`, in experiment [4], the inhibition result is “Active”. Moreover, the IC50 in experiment [3] is 2.15 nM.
As to `O=C(Nc1ccc(CCNC[C@H](O)COc2cccc3[nH]ccc23)cc1)Nc1cccc(F)c1`, the IC50 in experiment [3] is 2.93 nM.
As to `CCc1ccccc1OC[C@@H](O)CNCCc1ccc(NS(=O)(=O)c2ccccc2)cc1`, the IC50 in experiment [1] was found to be 299 nM; in [2], 954 nM; in experiment [3] it was 11.1 nM.
On to `CCc1ccccc1OC[C@@H](O)CNCCc1ccc(NC(=O)c2ccccc2)cc1`, for which the IC50 in experiment [1] was determined as 124 nM; in experiment [2] it was 294 nM; in experiment [3] it was 7.7 nM.
For the molecule `O=C(Nc1ccc(F)cc1)Nc1ccc(CCNC[C@H](O)COc2cccc3[nH]ccc23)cc1`, the inhibition result in [4] is “Active”. Moreover, the IC50 in experiment [3] came out at 2.49 nM.
Regarding `CCCCCC(=O)Nc1ccc(NC(=O)Nc2ccc(CCNC[C@H](O)COc3cccc4[nH]ccc34)cc2)cc1`, the IC50 in experiment [3] was found to be 10.4 nM.
Same read-out and setting: next, `COc1cccc(NC(=O)Nc2ccc(CCNC[C@H](O)COc3cccc4[nH]ccc34)cc2)c1`: 4.62 nM.
On to `COc1ccc(NC(=O)Nc2ccc(CCNC[C@H](O)COc3cccc4[nH]ccc34)cc2)cc1`, for which, in experiment [4], the inhibition result is “Active”. Also, the IC50 in [3] is 1.49 nM.
For the molecule `O=S(=O)(Nc1ccc(CCNC[C@H](O)COc2cccc3[nH]ccc23)cc1)c1ccccc1`, the figures for the IC50 in experiment [1], in [2] and in experiment [3] were 14.8 nM, 353 nM and 2.09 nM, respectively.
The matching figures for `CC(=O)NCc1cccc(OC[C@@H](O)CNCCc2ccc(NS(=O)(=O)Nc3ccccc3)cc2)c1`: 224 nM, 8430 nM and 3.41 nM.
Take `CC(=O)NCc1cccc(OC[C@@H](O)CNCCc2ccc(NS(=O)(=O)c3ccccc3)cc2)c1`: the Ratio EC50 is > 90 in the experiment listed under Homo sapiens [5] and 45 in the experiment listed under Homo sapiens [6]. In addition, in [4], the inhibition entry was “Active”.
In the case of `COc1ccccc1NC(=O)Nc1ccc(CCNC[C@H](O)COc2cccc3[nH]ccc23)cc1`, the IC50 in experiment [3] is 8.44 nM.
Take `COC(=O)Nc1ccccc1NC(=O)Nc1ccc(CCNC[C@H](O)COc2cccc3[nH]ccc23)cc1`: the IC50 in experiment [3] came out at 2.62 nM.
In the case of `CC(=O)NCc1cccc(OC[C@@H](O)CNCCc2ccc(NC(=O)c3ccccc3)cc2)c1`, the IC50 in experiment [1] was found to be 100000 nM; in experiment [2], 6060 nM; in experiment [3], 7.81 nM.
As to `COC(=O)Nc1cccc(NC(=O)Nc2ccc(CCNC[C@H](O)COc3cccc4[nH]ccc34)cc2)c1`, the IC50 in [3] is 1.65 nM.
Turning to `O=C(Nc1ccc(CCNC[C@H](O)COc2cccc3[nH]ccc23)cc1)NC1CCCCC1`, in experiment [4], the inhibition entry is “Active”. In addition, the IC50 in experiment [3] was found to be 2.89 nM.
For the molecule `O=C(Nc1ccccc1)Nc1ccc(CCNC[C@H](O)COc2cccc3[nH]ccc23)cc1`, the IC50 was 2.88 nM in experiment [1], 52.2 nM in experiment [2] and 0.512 nM in [3]. In addition, the inhibition result in experiment [4] was “Active”. Also, the outcome with Mus musculus [7] and with Mus musculus [10] was Active. For the same molecule, the results for the Ratio EC50 (in the experiment listed under Homo sapiens [8]; in the experiment listed under Homo sapiens [9]; in experiment [11]) were 6, 100 and 23, respectively. Also, the Activity in the experiment on Mus musculus [12] is 4.6%.
Turning to `CC(=O)NCc1cccc(OC[C@@H](O)CNCCc2ccc(NC(=O)Cc3ccccc3)cc2)c1`, the IC50 in experiment [1] stood at 6200 nM; in experiment [2] it was 15900 nM; in [3] it was 4.58 nM.

These data come from ChEMBL document CHEMBL4229363, “Design and synthesis of aryloxypropanolamine as β3-adrenergic receptor antagonist in cancer and lipolysis” (Eur J Med Chem, 2018).
